According to ChEMBL document CHEMBL3112425, “Design, synthesis, and structure-activity relationship studies of a potent PACE4 inhibitor” (J Med Chem, 2014):
Square brackets hold non-standard residues; d marks the D form. Peptide text beside a SMILES is read from it. * marks the point of attachment. NH(4-amidinobenzyl) = N=C(N)c1ccc(CN*)cc1; Nle = CCCC[C@H](N)C(=O)O

What was measured:
[1] = tested on: Plasma; assay: Drug degradation in CD-1 mouse plasma at 0.5 ug/uL after 30 mins by MALDI-TOF MS analysis; type: ADME, cell-free; conditions: 0.5 h
How it was run: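 For fragment mapping, 100 μg peptide was incubated in murine plasma at 37 °C. At each time point, plasma samples were quenched with 3% TFA. Proteins were precipitated with 2 volumes acetonitrile and centrifuged at 17 000g. Supernatants were analyzed by MALDI-TOF MS for C-terminally truncated fragments.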

[2] = Acute toxicity in human DU145 cells assessed as cell death/lysis at 100 uM after 4 hrs by LDH assay; type: cell-based, DU-145; conditions: read-out: INH
How it was run: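 DU145 cells (RPMI 1640, 5% FBS, 37 °C, 5% CO2) plated; 24 h later peptides added at 100 μM. After 4 h, release of lactate dehydrogenase into the medium was quantified enzymatically with a commercial LDH cytotoxicity kit as the measure of acute membrane damage/lysis.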

[3] = tested on: PC-3; assay: Cytotoxicity against human PC3 cells up to 350 uM after 72 hrs by MTT assay; type: functional
How it was run: (§1)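 Prostate cancer cells were kept in RPMI 1640 at 37 °C, 5% CO2, with 5% FBS for DU145 and 10% FBS for LNCaP and PC3. After 24 h, medium was changed and peptides added at various concentrations, up to 350 μM. Viability was read by MTT after 72 h treatment. IC50 from dose–response curves, triplicate, mean ± SEM.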

[4] = tested on: DU-145; assay: Cellular uptake in human DU145 cells after 1 hr by propidium iodide staining-based FACS analysis; type: ADME, cell-based; conditions: du-145, 1 h
How it was run: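 FITC-βAla-labelled peptides at 10 μM were given to DU145 cells for 1 h in serum-free RPMI. Cells were collected, then washed twice with 0.05% trypsin (5 min, 37 °C) to strip membrane-bound peptide. Propidium iodide (10 μg/mL, 2 min) excluded damaged cells. FACS read 10 000 events/sample as geometric mean fluorescence, against untreated-cell autofluorescence.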

[5] = Half life in CD-1 mouse plasma at 0.5 ug/uL by RP-HPLC analysis; type: ADME, cell-free
How it was run: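 Peptides at 0.5 μg/μL were incubated at 37 °C in heparinized plasma pooled from mixed-sex CD1 mice. At each time point the reaction was stopped with 1 M guanidinium-HCl, then acetonitrile, and proteins were spun out. Supernatant peptide AUC (RP-HPLC) was compared with non-incubated samples. Half-life came from a one-phase decay fit. Run ≥3 times, duplicate per time point.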

[6] = biological target: T1, Proprotein convertase subtilisin/kexin type 6 (Homo sapiens, UniProt P29122); assay: Inhibition of human recombinant PACE4 expressed in drosophila schneider 2 cells using pyroGlu-Arg-Thr-Lys-Arg-AMC as substrate after 1 hr
T1 sequence (P29122 whole entry): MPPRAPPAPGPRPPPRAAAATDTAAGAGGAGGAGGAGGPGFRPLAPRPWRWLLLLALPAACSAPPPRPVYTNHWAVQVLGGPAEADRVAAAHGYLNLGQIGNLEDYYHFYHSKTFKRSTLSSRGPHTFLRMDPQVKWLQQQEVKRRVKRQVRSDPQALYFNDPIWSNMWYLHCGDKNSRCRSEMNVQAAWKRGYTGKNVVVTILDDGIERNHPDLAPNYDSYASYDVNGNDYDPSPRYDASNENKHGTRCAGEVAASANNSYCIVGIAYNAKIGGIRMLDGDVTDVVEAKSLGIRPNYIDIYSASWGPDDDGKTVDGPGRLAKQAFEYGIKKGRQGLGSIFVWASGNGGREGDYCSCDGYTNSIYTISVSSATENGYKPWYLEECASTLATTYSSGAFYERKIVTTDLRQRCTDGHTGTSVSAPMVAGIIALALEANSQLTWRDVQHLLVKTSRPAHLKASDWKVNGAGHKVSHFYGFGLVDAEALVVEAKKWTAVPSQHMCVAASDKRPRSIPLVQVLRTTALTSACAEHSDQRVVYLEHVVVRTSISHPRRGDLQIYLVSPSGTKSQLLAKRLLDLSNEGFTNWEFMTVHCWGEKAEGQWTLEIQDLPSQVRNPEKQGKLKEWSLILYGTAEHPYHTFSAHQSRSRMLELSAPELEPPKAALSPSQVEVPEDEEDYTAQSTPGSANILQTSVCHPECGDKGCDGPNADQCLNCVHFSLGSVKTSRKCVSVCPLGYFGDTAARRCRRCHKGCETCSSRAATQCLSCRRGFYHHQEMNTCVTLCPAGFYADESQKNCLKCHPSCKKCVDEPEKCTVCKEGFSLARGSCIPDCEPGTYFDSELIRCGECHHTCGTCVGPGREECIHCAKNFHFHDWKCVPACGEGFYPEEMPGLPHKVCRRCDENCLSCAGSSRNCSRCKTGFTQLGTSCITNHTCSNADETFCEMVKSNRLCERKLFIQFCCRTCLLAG
How it was run: (§2)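 Human enzymes were expressed in Drosophila S2 cells and purified. Fluorogenic pyroGlu-RTKR-AMC was used at fixed concentration with varied inhibitor, 37 °C over 1 h. Buffers: furin, 100 mM Hepes pH 7.5, 1 mM CaCl2, 1 mM β-mercaptoethanol, 1.8 mg/mL BSA; PACE4 and PC7, 20 mM Bis-Tris pH 6.5, 1 mM CaCl2, 1.8 mg/mL BSA; PC2, same buffer at pH 5.7. Ki from IC50 (Cheng–Prusoff), or apparent Ki (Morrison) for tight binders. Triplicate, mean ± SD.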

[7] = tested on: PC-3; assay: Cytotoxicity against human PC3 cells after 72 hrs by MTT assay; type: functional, cell-based; conditions: PC-3, 72 h; how it was run: as §1
[8] = tested on: LNCaP; assay: Cytotoxicity against human LNCAP cells after 72 hrs by MTT assay; type: functional, cell-based; how it was run: as §1
[9] = tested on: DU-145; assay: Cytotoxicity against human DU145 cells after 72 hrs by MTT assay; type: functional, cell-based; conditions: DU-145, 72 h; how it was run: as §1
[10] = biological target: Furin (Homo sapiens, UniProt P09958); assay: Inhibition of human recombinant furin expressed in drosophila schneider 2 cells using pyroGlu-Arg-Thr-Lys-Arg-AMC as substrate after 1 hr; how it was run: as §2
Chain of Furin (P09958 whole entry): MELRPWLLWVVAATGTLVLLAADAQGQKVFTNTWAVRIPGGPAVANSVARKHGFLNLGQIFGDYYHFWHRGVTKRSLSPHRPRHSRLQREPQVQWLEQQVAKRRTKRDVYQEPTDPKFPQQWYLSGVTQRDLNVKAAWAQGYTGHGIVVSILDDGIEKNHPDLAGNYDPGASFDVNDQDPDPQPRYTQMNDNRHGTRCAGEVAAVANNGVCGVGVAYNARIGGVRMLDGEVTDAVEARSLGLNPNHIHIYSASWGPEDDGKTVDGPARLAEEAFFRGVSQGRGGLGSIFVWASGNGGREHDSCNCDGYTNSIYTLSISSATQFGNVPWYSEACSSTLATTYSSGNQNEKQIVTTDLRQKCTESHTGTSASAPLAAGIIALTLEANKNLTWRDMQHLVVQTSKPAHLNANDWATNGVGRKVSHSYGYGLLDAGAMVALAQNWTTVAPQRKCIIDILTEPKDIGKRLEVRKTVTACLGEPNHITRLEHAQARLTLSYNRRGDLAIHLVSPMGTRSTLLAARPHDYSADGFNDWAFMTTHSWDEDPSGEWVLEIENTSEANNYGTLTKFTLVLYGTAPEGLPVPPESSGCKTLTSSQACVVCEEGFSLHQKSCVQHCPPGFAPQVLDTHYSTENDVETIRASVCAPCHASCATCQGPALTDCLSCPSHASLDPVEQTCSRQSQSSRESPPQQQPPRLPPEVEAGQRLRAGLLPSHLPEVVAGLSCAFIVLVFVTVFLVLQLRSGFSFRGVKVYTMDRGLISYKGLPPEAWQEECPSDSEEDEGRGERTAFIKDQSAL

[11] = tested on: LNCaP; assay: Cytotoxicity against human LNCAP cells up to 350 uM after 72 hrs by MTT assay; type: functional; how it was run: as §1
[12] = tested on: DU-145; assay: Cytotoxicity against human DU145 cells up to 350 uM after 72 hrs by MTT assay; type: functional; how it was run: as §1
[13] = biological target: T2, Proprotein convertase subtilisin/kexin type 7 (Homo sapiens, UniProt Q16549); assay: Inhibition of human PC7 expressed in drosophila schneider 2 cells using pyroGlu-Arg-Thr-Lys-Arg-AMC as substrate after 1 hr; how it was run: as §2
T2 sequence (Q16549 whole entry): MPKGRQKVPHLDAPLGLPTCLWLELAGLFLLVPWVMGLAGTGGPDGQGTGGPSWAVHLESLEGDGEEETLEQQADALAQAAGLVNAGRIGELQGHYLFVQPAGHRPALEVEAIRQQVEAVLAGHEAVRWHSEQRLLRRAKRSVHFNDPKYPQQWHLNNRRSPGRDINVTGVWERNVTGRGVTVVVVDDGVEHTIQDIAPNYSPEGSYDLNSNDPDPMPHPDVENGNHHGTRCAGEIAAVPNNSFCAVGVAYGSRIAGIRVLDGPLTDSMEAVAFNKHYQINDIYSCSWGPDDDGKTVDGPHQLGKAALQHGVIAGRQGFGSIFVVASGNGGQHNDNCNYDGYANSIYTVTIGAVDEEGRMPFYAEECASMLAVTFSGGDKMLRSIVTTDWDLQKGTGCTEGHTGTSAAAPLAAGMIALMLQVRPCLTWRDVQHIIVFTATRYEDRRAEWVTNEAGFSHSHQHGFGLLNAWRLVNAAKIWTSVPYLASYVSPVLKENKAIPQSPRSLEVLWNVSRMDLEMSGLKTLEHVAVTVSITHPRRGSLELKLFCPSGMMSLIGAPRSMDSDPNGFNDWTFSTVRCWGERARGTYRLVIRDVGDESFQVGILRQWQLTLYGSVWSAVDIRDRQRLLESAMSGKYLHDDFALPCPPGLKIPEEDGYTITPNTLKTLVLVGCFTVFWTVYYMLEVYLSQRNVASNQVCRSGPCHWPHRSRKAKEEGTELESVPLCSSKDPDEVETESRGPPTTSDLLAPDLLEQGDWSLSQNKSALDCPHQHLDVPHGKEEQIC

[14] = biological target: T3, Neuroendocrine convertase 2 (Homo sapiens, UniProt P16519); assay: Inhibition of human PC2 expressed in drosophila schneider 2 cells using pyroGlu-Arg-Thr-Lys-Arg-AMC as substrate after 1 hr; how it was run: as §2
T3 sequence (P16519 whole entry): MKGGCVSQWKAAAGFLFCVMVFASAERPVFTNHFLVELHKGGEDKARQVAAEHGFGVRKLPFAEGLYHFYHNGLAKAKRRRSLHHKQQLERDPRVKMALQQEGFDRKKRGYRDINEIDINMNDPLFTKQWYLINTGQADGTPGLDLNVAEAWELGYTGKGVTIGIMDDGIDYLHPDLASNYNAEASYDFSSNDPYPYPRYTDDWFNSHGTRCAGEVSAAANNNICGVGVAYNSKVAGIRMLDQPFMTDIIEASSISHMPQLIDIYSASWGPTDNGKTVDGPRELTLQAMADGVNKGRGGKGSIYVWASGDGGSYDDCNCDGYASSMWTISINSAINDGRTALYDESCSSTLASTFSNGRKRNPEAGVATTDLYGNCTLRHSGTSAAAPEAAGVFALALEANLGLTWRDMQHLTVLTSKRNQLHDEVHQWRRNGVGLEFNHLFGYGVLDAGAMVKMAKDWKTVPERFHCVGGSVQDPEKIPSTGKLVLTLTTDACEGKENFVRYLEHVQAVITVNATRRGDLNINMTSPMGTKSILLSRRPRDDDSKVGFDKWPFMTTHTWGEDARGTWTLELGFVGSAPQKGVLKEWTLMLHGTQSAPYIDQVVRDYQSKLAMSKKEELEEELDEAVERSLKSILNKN

Structure (SMILES): CC(=O)N[C@@H](CC(C)C)C(=O)N[C@@H](CC(C)C)C(=O)N[C@@H](CC(C)C)C(=O)N[C@@H](CC(C)C)C(=O)N[C@@H](CCCNC(=N)N)C(=O)N[C@H](C(=O)N[C@@H](CCCCN)C(=O)N[C@@H](CCCNC(=N)N)C(N)=O)C(C)C
- Stability [1]: Unstable
- cytotoxicity at 4 h, 100 µM [2]: < 5%
- inhibition (INH) [3]: <50%
- Drug uptake [4]: Active
- half-life at 0.5 ug/uL [5]: 306 min
- Ki [6]: 20 nM

Structure (SMILES): CC(=O)N[C@H](CC(C)C)C(=O)N[C@@H](CC(C)C)C(=O)N[C@@H](CC(C)C)C(=O)N[C@@H](CC(C)C)C(=O)N[C@@H](CCCN=C(N)N)C(=O)N[C@H](C(=O)N[C@@H](CCCCN)C(=O)N[C@@H](CCCN=C(N)N)C(N)=O)C(C)C
- IC50 [7]: 190 µM
- IC50 [8]: 150 µM
- Stability [1]: Unstable
- IC50 [9]: 70 µM
- cytotoxicity at 4 h, 100 µM [2]: < 5%
- Ki [10]: 760 nM
- Drug uptake [4]: Active
- half-life at 0.5 ug/uL [5]: 516 min
- Ki [6]: 24 nM

Structure (SMILES): CC(=O)N[C@H](CC(C)C)C(=O)N[C@H](CC(C)C)C(=O)N[C@H](CC(C)C)C(=O)N[C@H](CC(C)C)C(=O)N[C@@H](CCCNC(=N)N)C(=O)N[C@H](C(=O)N[C@@H](CCCCN)C(=O)N[C@@H](CCCNC(=N)N)C(N)=O)C(C)C
- inhibition (INH) [11]: <50%
- cytotoxicity at 4 h, 100 µM [2]: < 5%
- Ki [10]: 7300 nM
- inhibition (INH) [3]: <50%
- Ki [6]: 14000 nM
- inhibition (INH) [12]: <50%

Structure (SMILES): CC(=O)N[C@@H](CC(C)C)C(=O)N[C@@H](CC(C)C)C(=O)N[C@@H](CC(C)C)C(=O)N[C@@H](CC(C)C)C(=O)N[C@@H](CCCN=C(N)N)C(=O)N[C@H](C(=O)N[C@@H](CCCCN)C(=O)NCc1ccc(C(=N)N)cc1)C(C)C (Ac-LLLLRVK-{NH(4-amidinobenzyl)})
- Stability [1]: Unstable
- cytotoxicity at 4 h, 100 µM [2]: < 5%
- Ki [10]: 4.3 nM
- Ki [13]: 13.8 nM
- Ki [14]: 0.24 nM
- half-life at 0.5 ug/uL [5]: 720 min
- Ki [6]: 3.1 nM

Structure (SMILES): CCCC[C@H](NC(=O)[C@H](CC(C)C)NC(=O)[C@H](CC(C)C)NC(C)=O)C(=O)N[C@@H](CC(C)C)C(=O)N[C@@H](CCCNC(=N)N)C(=O)N[C@H](C(=O)N[C@@H](CCCCN)C(=O)N[C@@H](CCCNC(=N)N)C(N)=O)C(C)C (Ac-LL[Nle]LRVKR-NH2)
- inhibition (INH) [11]: <50%
- IC50 [9]: 190 µM
- cytotoxicity at 4 h, 100 µM [2]: < 5%
- Ki [10]: 1980 nM
- inhibition (INH) [3]: <50%
- Ki [6]: 385 nM
